From PubChem BioAssay
Pf gamet viab: kills late stage P. falciparum gametocytes | P. falciparum stage V gametocytes, ATP luminescence, 24 h | inhibition, % at 10.9 µM | hit rate 0.065% among 150,000 | AID 743093;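 active = inhibition above the mean plus 3 SD of compounds within the control limits, set per campaign, cut at about 38% in these data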;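 note: 0% = DMSO wells and 100% = medium only without gametocytes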
Biofilm kill mix: mixture kills Candida albicans biofilm cells. inhibition, % at 7.6 µM. hit rate 0.02% among 120,000. AID 1242. C. albicans biofilm persisters + clotrimazole, fluorescence viability; primary screen in compound mixtures of four per well;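 note: compounds exposed to preformed 24 h biofilms for 48 h; 0% = untreated biofilm control and 100% = clotrimazole plus chlorhexidine kill blank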
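Test system: C. albicans CAF4-2 wild-type biofilms; buffer or medium: RPMI/MOPS medium, pH 7.0; schedule: 24 h biofilm formation, then 48 h compound exposure, 37 °C; detection: Alamar Blue fluorescence; measure: percent inhibition of biofilm viability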
ROMK primary: modulates human ROMK potassium channel activity; Tet-inducible ROMK, thallium flux fluorescence; actives lie on both sides; B-score at 10 µM; P48048; hit rate 2% among 130,000;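 active = signal ratio slope over the read window, or its plate-corrected B-score, at least 3 SD from the plate mean, either direction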;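 note: B-score of the F/F0 ratio slope over 7 to 12 s after thallium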
Target sequence (P48048 whole entry, looked up): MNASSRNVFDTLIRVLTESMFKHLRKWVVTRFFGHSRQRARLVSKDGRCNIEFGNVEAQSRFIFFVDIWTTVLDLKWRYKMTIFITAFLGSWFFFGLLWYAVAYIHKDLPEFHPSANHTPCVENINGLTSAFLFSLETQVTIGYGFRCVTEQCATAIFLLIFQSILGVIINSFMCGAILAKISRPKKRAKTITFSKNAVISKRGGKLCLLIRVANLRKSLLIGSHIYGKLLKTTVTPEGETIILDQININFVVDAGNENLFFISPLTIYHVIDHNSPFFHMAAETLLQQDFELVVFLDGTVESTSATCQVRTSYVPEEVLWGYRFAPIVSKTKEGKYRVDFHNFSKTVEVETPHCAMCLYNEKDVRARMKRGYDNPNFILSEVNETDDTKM
ROMK retest: human ROMK channel modulation, retest confirmation. shares compounds with ROMK primary. ROMK thallium flux, fluorescence ratio; stronger effect = lower value. normalized thallium flux (F/F0 slope) at 10 µM. hit rate 54% among 3,000. AID 1917;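 active = Flux at 10 µM at least 3 SD below or above vehicle control mean in one or both replicates; inconclusive = no clear call, values can overlap the other calls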
An asterisk follows results filed as active; ? = inconclusive; / = no result shown. Only a selection was taken, and hits are over-represented in it overall.

SMILES	Pf gamet viab	Biofilm kill mix	ROMK primary	ROMK retest
COc1ccccc1Nc1nnc(C)c(=O)[nH]1	-18.9	/	2.97*	0.0774
CC(C)(C)[C@@H]1CCC(=O)N(CC[C@H](Sc2ccc(Br)cc2)c2ccccc2)CC1	-6.8	/	/	/
COc1ccc(N(CC(=O)NN=C2CCCC2)S(=O)(=O)c2ccccc2)cc1	/	/	1.84*	0.0877
COc1ccc2c(c1)c1nc3ccccc3nc1n2Cc1ccc(OC(C)C)c(OC)c1	-10.4	20.2	-3.41*	0.0567*
O=c1c2ccccc2ncn1-c1cccc(Br)c1	14.9	/	/	/
COc1ccc(OC)c(C2=NOC(C(=O)NCc3ccco3)C2)c1 (centres undefined)	5.1	/	3.47*	0.0789
COc1ccccc1S(=O)(=O)Cc1ccc(C(=O)NC2CCCCC2)o1	-5.6	/	/	0.083
COc1ccc(C(=O)CSc2nc(C(C)(C)C)nc3ccccc23)cc1	8.8	5.9	1.47	/
CCN(C#N)c1nc(NC(C)C)nc(NC(C)(C)C)n1	14.7	10.8	-7.84*	0.077
CNc1ncnc2sc(-c3ccccc3)cc12	3.9	-11.3	-0.996	/
Cc1c(C)n(Cc2ccccc2)c2ccc(C(=O)OCCN(C)C)cc12	12.0	5.5	-3.54*	0.0592*
Cc1c(C(=O)O)oc2c1/C(=N\O)CCC2	/	13.2	/	/
Cc1ccc2c(Cl)c(C)c(N3CCOCC3)nc2n1	5.4	/	/	/
O=C(OCC(=O)N1CCc2ccccc2C1)c1cccc([N+](=O)[O-])c1	3.4	25.9	/	/
CC(NC(=O)CCCOc1ccc(Cl)cc1)c1ccccc1 (centres undefined)	-1.3	14.7	-1.24	/
Cc1ccc(/C=C2\Oc3c(ccc(O)c3CN3CCN(CCO)CC3)C2=O)cc1	9.8	17.4	/	/
Cc1ccc(N2C(=O)CC(N3CCN(C4CCc5ccccc5C4)CC3)C2=O)cc1 (centres undefined)	/	/	-1.31	/
O=c1[nH]c2ccccc2nc1/C=C(\O)c1cccs1	3.5	14.3	-2.53*	0.0455*
COc1ccc(-c2nnc(SCc3ccccc3F)o2)cc1OC	/	/	-0.132	/
C=C(C)CN(CC)c1nc(N)c(C#N)c(CC#N)c1C#N	-9.5	/	-2.59*	0.0547*
CCOc1ccc(CSC(=N)N)cc1Cl	14.7	18.6	/	/
Cc1cc(OC(F)F)ccc1NC(=O)Nc1ccc([N+](=O)[O-])cc1	-9.1	-9.3	/	/
Cc1cc(C)n(C(=O)CCCn2nc(C)c([N+](=O)[O-])c2C)n1	6.2	17.2	/	/
COc1ccccc1NC(=O)c1sc2nc(Cc3ccccc3)cc(C(F)(F)F)c2c1N	/	/	-5.48*	0.0476*
CCCCC1(C)NC(=S)N2N1C(=S)NC2(C)CCCC (centres undefined)	-2.3	-0.9	-0.0351	/
SMILES	Pf gamet viab	Biofilm kill mix	ROMK primary	ROMK retest
COC(=O)CNC(=O)Cn1ccc2ccccc2c1=O	17.1	/	/	/
COc1ccc(N2CCN(S(=O)(=O)CC34CCC(CC3=O)C4(C)C)CC2)cc1 (centres undefined)	13.5	/	/	/
O=C(O)CCS(=O)(=O)c1nc(-c2cccs2)cc(C(F)(F)F)n1	/	/	-0.59	/
CC1CN(CCCCOc2ccc(Cl)c3ccccc23)CC(C)O1 (centres undefined)	-3.4	/	/	/
Cc1ccc(Nc2ccc(C(=O)NCCc3ccccc3)cn2)cc1	15.8	8.3	2.08	/
CNS(=O)(=O)c1ccc2c(c1)C(=O)c1cc(S(=O)(=O)NC)ccc1CC2	20.0	/	/	/
COc1cc(C(=O)NNC2=CC(=O)CC(C)(C)C2)cc(OC)c1OC	15.1	10.4	/	/
O=C1CC(=O)C(n2cncn2)C(c2ccc(Cl)cc2)C1 (centres undefined)	2.1	/	/	0.0809
O=c1c2ccccc2nc(-c2ccccc2Cl)n1O	1.3	11.0	2.78*	0.0712
COc1ccccc1CNCC(O)Cn1c2ccccc2c2ccccc21 (centres undefined)	-17.1	12.7	-3.24*	0.0612*
COc1ccc(C(C[N+](=O)[O-])C2(c3ccc(OC)c(OC)c3)C(=O)c3ccccc3C2=O)cc1 (centres undefined)	/	2.5	-5.12*	?
O=C(NC1CC1)C1=C[C@@H](c2coc3ccccc3c2=O)C[C@@H](OCCCCO)O1	-6.7	19.6	/	/
CC(C(=O)NCc1ccccc1)N1C(=O)c2ccccc2C1=O (centres undefined)	-14.2	/	/	/
CS(=O)(=O)N1CCc2cc(-c3csc(NC(=O)Cc4cccs4)n3)ccc21	22.2	/	/	0.0675*
CCN(CC)CC(=O)N1c2ccccc2Oc2c(c(=O)n(C)c(=O)n2C)C1c1cccc([N+](=O)[O-])c1 (centres undefined)	-7.9	8.8	-1.06	/
Cc1cc(C(=O)OCC(=O)N2c3ccccc3CC2C)c(C)o1 (centres undefined)	/	/	-1.36	?
O=C(O)CCN(CCC(=O)O)c1nnc(SCc2ccccc2)s1	/	/	-0.0309	/
COCC(=O)Nc1sc2c(c1C(=O)OC)C(C(=O)OC)CC2 (centres undefined)	-1.9	/	/	0.0812
COc1cccc(/C=N/n2c(N)nc3ccccc32)c1OC	/	/	6.6*	0.11*
CC(C)(C)C1(O)CC(C(F)(F)F)=NN1C(=O)CCc1ccccc1 (centres undefined)	16.3	14.5	-0.165	/
CCOc1ccc(N2CC(=O)N/C2=N\c2nc(C)cc(C)n2)cc1	-10.2	/	/	0.0769
O=C(NCc1ccco1)C1CC(c2ccccc2O)=NO1 (centres undefined)	/	2.1	3.59*	0.0777
Cc1ccc(NC(=O)COC(=O)C(CC(C)C)N2C(=O)C3CC=CCC3C2=O)c(C)c1 (centres undefined)	11.6	20.8	/	/
Cc1c(Br)c(C(=O)NCc2cc3cc(Cl)ccc3[nH]2)nn1C	/	10.5	-0.68	/
O=C(CNCc1ccccn1)Nc1cc(S(=O)(=O)N2CCCCC2)ccc1Cl	-28.4	12.8	-0.12	/
SMILES	Pf gamet viab	Biofilm kill mix	ROMK primary	ROMK retest
CCN(CC)c1ccc(C=N/C(C#N)=C(\N)C#N)cc1	/	/	/	?
OC1(Cc2ccccc2)CCNCC1	3.3	26.0	/	/
Cc1nc2ccc([N+](=O)[O-])cc2[nH]1	2.0	-1.7	-0.0263	/
CCN(CC)c1ccc(/C=C(\C#N)c2ccccn2)cc1	/	14.3	1.75	/
O/N=C1\CCCc2oc3c(c21)CCCC3	-4.4	/	/	0.0644*
C[C@H](CO)N1C[C@H](C)[C@@H](CN(C)Cc2ccncc2)Oc2c(NS(=O)(=O)c3cn(C)cn3)cccc2C1=O	5.3	/	/	/
CC(=Nc1ccc(C)cc1C)c1sc2ccccc2c1O	-16.7	9.0	-0.0627	/
CCOC(=O)c1cc(-c2ccccc2)n(CC(=O)Nc2cccc(OC)c2)c1C	-12.8	14.7	-4.79*	0.0792
Cc1cc(/C=N/n2cnnc2)c(C)n1-c1cc(Cl)ccc1Cl	/	/	/	?
O=C(CSc1nc2c(sc3ccccc32)c(=O)n1CCCN1CCCC1)NCc1ccccc1	/	10.8	-3.51*	0.06*
Cc1cccc(-c2c3c(nc4c2c(=O)n(C)c(=O)n4C)-c2ccccc2C3O)c1 (centres undefined)	-17.9	/	/	/
Cc1ccc(C(=O)N2CCN(Cc3ccc4c(c3)OCO4)CC2)c(Cl)c1	6.6	/	/	/
COc1ccc(-c2sc3cc4c(cc3c2C#Cc2ccc(N)cc2)OCO4)cc1	9.3	/	/	/
N#Cc1c(-c2ccccc2Cl)cc(-c2ccccc2)nc1Br	-3.3	15.1	/	/
Cc1ccc(Cn2cccc2/C=C2/C(=N)N3C=CSC3=NC2=O)cc1	21.6	17.9	0.0262	/
CC1CCC2C(=O)N(c3ccc(Cc4ccncc4)cc3)C(=O)C2C1 (centres undefined)	-3.5	13.5	-3.12*	?
COc1cc(C(=O)Nc2ccc3ccccc3c2)cc(OC)c1OC	17.0	/	/	/
